{"data": "Measurements pooled from the literature", "DPP9": "Dipeptidyl peptidase 9 (DPP9, Homo sapiens, UniProt Q86TI2)", "Genome polyprotein protease": "Genome polyprotein, protease (ZIKV, UniProt A0A024B7W1)", "CTSB": "Cathepsin B (CTSB, Homo sapiens, UniProt P07858)", "HTR7": "5-hydroxytryptamine receptor 7 (HTR7, Homo sapiens, UniProt P34969)", "Cacna1b": "Voltage-dependent N-type calcium channel subunit alpha-1B (Cacna1b, Rattus norvegicus, UniProt Q02294)", "note": "Lines come from different studies, so protocols differ."}
{"Structure (SMILES)": "COc1cc(Nc2ncc(F)c(Nc3ccc4c(n3)NC(=O)C(C)(C)O4)n2)cc(OC)c1OC", "target": "Mitogen-activated protein kinase kinase kinase kinase 1 (MAP4K1, Homo sapiens, UniProt Q92918)", "effect on": "binding", "method": "competition with immobilised ligand", "tested at": "10 µM", "inhibition [%]": 70}
{"Structure (SMILES)": "Cn1c(=O)c2ncnnc2n(C)c1=O", "target": "Ubiquitin carboxyl-terminal hydrolase 14 (USP14, Homo sapiens, UniProt P54578)", "effect on": "enzyme activity", "mode": "inhibitor", "tested at": "17 µM", "inhibition [%]": 96}
{"Structure (SMILES)": "Cc1ncc(C)n2nc(/C=C/c3nc(N4CCCC4)cc(N4CCOCC4)n3)nc12", "target": "Oxysterols receptor LXR-beta (NR1H2, Homo sapiens, UniProt P55055)", "effect on": "cell-free assay", "tested at": "10 µM", "inhibition [%]": -19}
{"Structure (SMILES)": "CN(C)C(=O)COC(=O)Cc1ccc(OC(=O)c2ccc(NC(=N)N)cc2)cc1", "target": "DPP9", "effect on": "enzyme activity", "mode": "inhibitor", "tested at": "10 µM", "inhibition [%]": 18}
{"Structure (SMILES)": "C#Cc1n[nH]c2c(-c3cn(C(C)c4ccccn4)c(=O)[nH]c3=O)cc(F)cc12 (centres unmarked)", "target": "Dual specificity protein kinase CLK3 (CLK3, Homo sapiens, UniProt P49761)", "effect on": "enzyme activity", "mode": "inhibitor", "tested at": "1 µM", "inhibition [%]": 8.3}
{"Structure (SMILES)": "COc1ccc(-c2oc3c(CC=C(C)C)c(O)cc(O)c3c(=O)c2O)cc1", "target": "Genome polyprotein protease", "effect on": "enzyme activity", "mode": "inhibitor", "method": "FRET", "tested at": "100 µM", "pH": "pH 7", "inhibition [%]": 19}
{"Structure (SMILES)": "CC(C)C[C@H](NC(=O)[C@H]1O[C@@H]1C(=O)O)C(=O)NCCCCN=C(N)N", "target": "CTSB", "effect on": "enzyme activity", "mode": "inhibitor", "tested at": "500 pM", "inhibition [%]": 32}
{"Structure (SMILES)": "Cn1cc(-c2cccc(N3CCc4c(sc5c4CC(C)(C)C5)C3=O)c2CO)cc(Nc2ccncn2)c1=O", "target": "MAP kinase-activated protein kinase 3 (MAPKAPK3, Homo sapiens, UniProt Q16644)", "effect on": "enzyme activity", "mode": "inhibitor", "tested at": "1 µM", "inhibition [%]": 4}
{"Structure (SMILES)": "N#Cc1ccc(NCCNCC(=O)N2N=CCC2C#N)nc1 (centres unmarked)", "target": "DPP9", "effect on": "enzyme activity", "mode": "inhibitor", "tested at": "0.1 µM", "inhibition [%]": 0}
{"Structure (SMILES)": "O=c1c(O)c(-c2ccc(O)c(O)c2)oc2cc(O)cc(O)c12", "target": "Genome polyprotein protease", "effect on": "enzyme activity", "mode": "inhibitor", "tested at": "200 µM", "pH": "pH 8.5", "inhibition [%]": 100}
{"Structure (SMILES)": "CCN(CC)CCCC[C@H](NC(=O)[C@H](CC(C)C)NC(=O)[C@H](C)NC(=O)[C@H](Cc1ccccc1)NC(=O)c1ccc(C(C)(C)C)cc1)C(=O)N[C@@H](CO)C(=O)OC", "target": "HTR7", "effect on": "ligand displacement", "method": "radioligand", "tested at": "10 µM", "inhibition [%]": 8}
{"Structure (SMILES)": "CC(C)Cn1cnc2c(N)nc3ccccc3c21", "target": "Alpha-1A adrenergic receptor (Adra1a, Rattus norvegicus, UniProt P43140)", "effect on": "ligand displacement", "method": "radioligand", "tested at": "10 µM", "inhibition [%]": 65}
{"Structure (SMILES)": "O=C1N=C(N2CCCCN2)S/C1=C\\c1ccc(F)cc1O", "target": "HTR7", "effect on": "ligand displacement", "method": "radioligand", "tested at": "10 µM", "inhibition [%]": "< 10"}
{"Structure (SMILES)": "O=C1c2c(O)cc(O)cc2O[C@H](c2cc(O)c(O)c(O)c2)[C@H]1O", "target": "Genome polyprotein protease", "effect on": "enzyme activity", "mode": "inhibitor", "method": "FRET", "tested at": "100 µM", "pH": "pH 7", "inhibition [%]": 23}
{"Structure (SMILES)": "C[C@H](C(=O)N[C@H]1COc2ccccc2[C@@H]1S(C)(=O)=O)c1ccc(F)cc1", "target": "Cacna1b", "effect on": "cell-free assay", "tested at": "10 µM", "inhibition [%]": 11}
{"Structure (SMILES)": "Oc1cccc(O)c1O", "target": "Genome polyprotein protease", "effect on": "enzyme activity", "mode": "inhibitor", "method": "FRET", "tested at": "100 µM", "pH": "pH 7", "inhibition [%]": 11}
{"Structure (SMILES)": "O=C(Nc1cccnn1)N1CCN([C@@H]2CCOc3cc(C(F)(F)F)ccc32)CC1", "target": "C-C chemokine receptor type 2 (CCR2, Homo sapiens, UniProt P41597)", "effect on": "cell-free assay", "tested at": "20 µM", "inhibition [%]": -9}
{"Structure (SMILES)": "CC(C)N1CCC[C@H]1CNC(=O)c1cn(C2CCCC2)c(=O)c2c1c1ccccc1n2C", "target": "Cacna1b", "effect on": "ligand displacement", "method": "radioligand", "tested at": "10 µM", "inhibition [%]": 2}
{"Structure (SMILES)": "N=C(N)c1ccc2cc(OC(=O)c3ccc(N=C(N)N)cc3)ccc2c1", "target": "CTSB", "effect on": "enzyme activity", "mode": "inhibitor", "tested at": "10 µM", "inhibition [%]": 48}
{"Structure (SMILES)": "O=C(O)c1cc(O)c(O)c(O)c1", "target": "Genome polyprotein protease", "effect on": "enzyme activity", "mode": "inhibitor", "method": "FRET", "tested at": "100 µM", "pH": "pH 7", "inhibition [%]": 15}
{"Structure (SMILES)": "CCOC(=O)c1ccc(OC(=O)CCCCCNC(=N)N)cc1", "target": "DPP9", "effect on": "enzyme activity", "mode": "inhibitor", "tested at": "10 µM", "inhibition [%]": 14}
{"Structure (SMILES)": "O=c1c(O)c(-c2cc(O)c(O)c(O)c2)oc2cc(O)cc(O)c12", "target": "Genome polyprotein protease", "effect on": "enzyme activity", "mode": "inhibitor", "method": "FRET", "tested at": "100 µM", "pH": "pH 7", "inhibition [%]": 88}
{"Structure (SMILES)": "C#Cc1n[nH]c2c(-c3cn([C@@H](C)c4ccccc4)c(=O)[nH]c3=O)cc(F)cc12", "target": "Cyclin-dependent kinase 2, with cyclin E1 (CDK2, Homo sapiens, UniProt P24941)", "effect on": "enzyme activity", "mode": "inhibitor", "tested at": "0.1 µM", "inhibition [%]": -4.8}
